From PubChem BioAssay
The sample as a whole holds a higher share of hits than the screen did.
ALR H2O2 inh: blocks human ALR sulfhydryl oxidase activity. P55789. purified ALR, DTT oxidation, H2O2 HRP-luminol luminescence. inhibition, % (concentration not given with the values). 3.8% of 290,000 active. AID 485317;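 active means mean replicate inhibition above about 79%, with every replicate also reaching it, limit read from the data; inconclusive means only one of the two criteria met; inactive means mean below limit and not every replicate reaching it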
Target sequence (P55789 whole entry, looked up): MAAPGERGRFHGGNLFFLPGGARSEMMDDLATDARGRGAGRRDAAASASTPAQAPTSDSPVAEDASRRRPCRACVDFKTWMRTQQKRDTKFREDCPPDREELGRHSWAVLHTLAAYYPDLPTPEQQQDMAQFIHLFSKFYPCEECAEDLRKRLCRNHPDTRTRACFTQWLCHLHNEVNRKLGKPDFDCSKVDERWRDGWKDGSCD
T cell HTS: T cell immune modulation candidate; 2C CD8+ T cell-vesicle binding, flow cytometry; active compounds read low; response (vesicle binding), % at 7 µM; 0.068% of 330,000 active; AID 2052;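 active means response, share of CD8 T cells binding vesicles, and their 90th percentile fluorescence all below set limits, cut at about 80% in these data, passing the limit was not always enough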;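 further: values below 100% mean blocked vesicle binding to the CD8+ T cells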
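Also added: QL9-peptide-loaded Drosophila micro-vesicles bearing Ld, ICAM-1 and B7-1; Test system: purified 2C TCR transgenic mouse naive CD8+ T cells; Measured by: cytometric PE anti-B7-1 and Alexa647 anti-CD8 signals after 1% paraformaldehyde fixation; Timing: binding step 1.5 h, 37 °C, antibody labelling 20 min, ice.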
Glyco luc inh: blocks N-linked glycosylation in D54 reporter cells. D54 ERlucT glycosylation luciferase reporter, 24 h; percent of 100 nM tunicamycin response. reporter increase, % at 12.5 µM. 0.23% of 360,000 active. AID 588692;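 active means mean luciferase reporter signal, scaled so untreated is 0 and the glycosylation-blocking control 100, at or above a set limit in every replicate; inconclusive means mean reaches the limit but not every replicate does; inactive means mean below the limit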;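 further: luciferase carries N-glycosylation sites so blocking glycosylation raises the light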
Of the large screens only hits and unclear results are named; the others gave an inactive call.

CC(C)c1ccc(NC(=O)C2CCC(CNC(=O)[C@@H]3Cc4ccccc4CN3)CC2)cc1 (stereo partly drawn)	none
COC(=O)c1cc(NC(=S)Nc2cc(Cl)cc(Cl)c2)cc(C(=O)OC)c1	none
CCCS(=O)(=O)N1CCC(C(=O)NCCN(CC)c2ccccc2)CC1	none
O=S1(=O)CC(N2CCCCC2)C1CN1CCCCC1 (stereo not drawn)	none (no result: ALR H2O2 inh, T cell HTS)
CCc1nc(SCC(=O)c2ccc3c(c2)OCCO3)c2ccccc2n1	Glyco luc inh inconclusive (no result: ALR H2O2 inh)
COc1ccc(CNC(=O)CN2CCN(c3ccccc3)CC2)cc1	none (no result: ALR H2O2 inh)
CCCc1c(O)nc(SCCN(CC)CC)[nH]c1=O	none
CC1CCN(CC(=O)Nc2ccc(N3CCCCCC3)cc2)CC1	ALR H2O2 inh 98.4
S=c1[nH]c2ccc(Cl)cc2[nH]1	none
COc1cc(OC)c(-c2c3cc(O)c(=O)cc-3oc3cc(O)c(O)cc23)cc1OC	ALR H2O2 inh inconclusive
O=C1CN(C(=O)c2ccccc2F)C(c2ccccc2)c2cc(Cl)ccc2N1 (stereo not drawn)	none
COc1ccc(N2CCN(C(=O)c3ccc(SC)cc3OC)CC2)cc1	ALR H2O2 inh 85
O=C(NCCN1CCN(c2ccccc2F)CC1)C1CCCN(S(=O)(=O)c2cnc[nH]2)C1 (stereo not drawn)	ALR H2O2 inh 88
CCCS(=O)(=O)N1CCC(C(=O)NCCc2ccccc2)CC1	none
COC(=O)[C@H](CC(C)C)NC(=O)CC[C@H]1O[C@@H](n2ccc(=O)[nH]c2=O)[C@H](O)[C@@H]1O	none (no result: ALR H2O2 inh, T cell HTS)
Cc1cc(C)c(C)c(OC(=O)c2sc(Cl)nc2C)c1	Glyco luc inh 38
O=C(O)c1cccc(C(=O)O)c1	none
COc1cccc(NC(=S)Nc2ccc(O)cc2)c1	ALR H2O2 inh 99.1
CC(CCc1ccc(O)cc1)NCCc1ccc(O)c(O)c1 (stereo not drawn)	ALR H2O2 inh 99
COc1ccc(OC)c(C2Nc3ccccc3NC3=C2C(=O)CC(C)(C)C3)c1 (stereo not drawn)	ALR H2O2 inh 99
COCc1cc(C)nc(OCC(=O)N/N=C/c2ccc(C)cc2)c1C#N	none
CCCc1nc2ccccc2c(=O)n1CCc1ccccc1	none (no result: ALR H2O2 inh)
O=C(c1cccc(S(=O)(=O)Nc2ccc(Br)cc2)c1)N1CCCC1	none
COc1ccc(OC)c(C2C3=C(COC3=O)Nc3cc4c(cc32)OCO4)c1 (stereo not drawn)	ALR H2O2 inh 99.0
O=C(NCc1ccc(Cl)cc1)C1CCCN(S(=O)(=O)c2cnc[nH]2)C1 (stereo not drawn)	ALR H2O2 inh 94
Cc1oc(-c2ccccc2F)nc1CS(=O)CC(=O)NC1CCCC1 (stereo not drawn)	ALR H2O2 inh 98.7
CCN1CCN(C(=O)c2ccc3c(c2)S(=O)(=O)c2ccccc2C3=O)CC1	none
Cc1cc(C)n(C(=O)c2sc3cc(F)ccc3c2Cl)n1	T cell HTS 0.0 (no result: Glyco luc inh)
Cc1[nH]c2ccccc2c1/C=N/NC(=S)NC(C)C	ALR H2O2 inh 99.5
O=C(COC(=O)C1CC1)Nc1ccc(Cl)cn1	none
O=C(O)c1ccc(-c2nc(-c3ccccc3)c(-c3ccccc3)[nH]2)cc1	ALR H2O2 inh 98.1
O=C(/C=C/c1c[nH]c2ccccc12)c1cccc2ccccc12	Glyco luc inh 29.7
C=CCc1c(O)nc(SCC(=O)c2ccccc2)[nH]c1=O	ALR H2O2 inh 99
CCCCn1c(N)c(N(CCC(C)C)C(=O)c2ccc(C)c(S(=O)(=O)N3CCOCC3)c2)c(=O)[nH]c1=O	none
O=C(CSc1ncccc1-c1nc2ccccc2[nH]1)NCc1ccco1	none
Cc1onc(-c2c(F)cccc2Cl)c1C(=O)Nc1cc2cc([N+](=O)[O-])ccc2oc1=O	none (no result: ALR H2O2 inh, T cell HTS)
Cc1cc(C)nc(NS(=O)(=O)c2ccc(NC(=O)CSc3nc4ccccc4[nH]3)cc2)n1	none
COc1ccc(OCC(=O)N2CCCC(Nc3ccc(C)c(C)c3)C2)cc1 (stereo not drawn)	none (no result: ALR H2O2 inh, T cell HTS)
CCOc1ccc2nc(N3C(=O)/C(=C/c4ccc(Cl)cc4)NC3=S)sc2c1	none (no result: ALR H2O2 inh, T cell HTS)
O=C(Nc1ccc(Cl)cc1)NC1CCCCC1	none
Cc1nn(C)c(C)c1S(=O)(=O)N(CC(=O)NC1CCCCCC1)c1ccc(C(C)C)cc1	none
COc1ccc(-c2n[nH]c(=S)n2N)c(OC)c1	none
COc1ccc(CC(=O)NNC(=O)c2ccc(Br)s2)cc1OC	none
CC(=O)Nc1ccc(SC[C@H](Cc2ccccc2)N2CC[C@@H](O)CCC2=O)cc1	ALR H2O2 inh 99
O=C(COC(=O)CC1CC2CCC1C2)Nc1cc([N+](=O)[O-])ccc1F (stereo not drawn)	none
CC(C)c1csc(CN2CCC(C(=O)Nc3cccc(-c4ccco4)c3)CC2)n1	none (no result: ALR H2O2 inh, T cell HTS)
CC(=O)Nc1ccc(C(=O)OCC(=O)c2cccc([N+](=O)[O-])c2)cc1	none
CC(Sc1nnc(Cc2cccs2)n1C)C(=O)Nc1ccc(C(N)=O)cc1 (stereo not drawn)	none (no result: ALR H2O2 inh, T cell HTS)
COc1ccc(N(C)S(=O)(=O)c2cccc(C(=O)Nc3nc(C)c(C(C)=O)s3)c2)cc1	ALR H2O2 inh 99.0
CCN1CCN(c2ccc(N3CCN(S(=O)(=O)c4cc([N+](=O)[O-])ccc4C)CC3)nn2)CC1	none (no result: ALR H2O2 inh)
CCc1ccc(CNC(=O)CCS(=O)(=O)Cc2ccccc2F)cc1	none
O=C(NCc1ccco1)C1CC(=O)N(c2ccc(O)cc2)C1 (stereo not drawn)	ALR H2O2 inh 99
COc1ccc(C(=O)Nc2ccc(N3CCOCC3)cc2)cc1OC	none
Cc1ccc2c(c1)N(CC(=O)N1CCN(c3ccccc3)CC1)C(=O)C(C)O2 (stereo not drawn)	none
CCN(CC)c1ccc(/C=C2\NC(=O)NC2=O)cc1	ALR H2O2 inh 99
COc1cc(NS(=O)(=O)c2ccc(NC(=O)/C=C/c3ccc([N+](=O)[O-])cc3)cc2)ncn1	none
CN(Cc1ccc(Cl)cc1)C(=O)c1ccccc1SCC(=O)N1CCCC1	none (no result: ALR H2O2 inh, T cell HTS)
CCCCn1c(NCc2cc(C)ccc2O)nc2ccccc21	none (no result: ALR H2O2 inh, T cell HTS)
Cc1ccc(Cc2c(C)nc3nc(SCC(=O)NCc4ccco4)nn3c2C)cc1	none
CC1(C)S[C@@H]2[C@H](NC(=O)C(NC(=O)N3CCNC3=O)c3ccccc3)C(=O)N2[C@H]1C(=O)O (stereo partly drawn)	none
O=C1CCCCN1CCCC(=O)N1CCCC(Nc2ccc(F)c(F)c2)C1 (stereo not drawn)	none
CCCCOC(=O)Nc1ccc(N2CCOCC2)cc1	none
COc1ccc(CCNC(=O)CS(=O)Cc2nc(-c3ccccc3Cl)oc2C)cc1OC (stereo not drawn)	ALR H2O2 inh 98
O=C(NC1=NCCS1)c1sc2cc(F)ccc2c1Cl	ALR H2O2 inh 99
CCNC(=O)C1(C)CCCN1C(=O)c1cnc2ccccc2n1 (stereo not drawn)	none (no result: ALR H2O2 inh, T cell HTS)
COCCn1c(SCC(=O)Nc2ccccc2OC)nc2ccccc2c1=O	none
O=C(Nc1ccccc1C(=O)N1CCN(Cc2ccccc2)CC1)c1ccccc1	none
Cc1cc(NS(=O)(=O)c2ccc(NC(=O)c3ccc(Cl)nc3)cc2)nc(C)n1	none (no result: ALR H2O2 inh, T cell HTS)
CC(=O)Nc1ccnc(-c2cccnc2)n1	none
COc1ccc(-n2c(SCC(=O)Nc3ccccc3OC)nc(O)cc2=O)cc1	none
C=CCOc1ccc(C2NC(=S)NC(c3ccccc3)=C2C(C)=O)cc1OC (stereo not drawn)	T cell HTS 27.2
COc1ccc(CNc2nc3ccccc3n2C(C)C)c(O)c1	ALR H2O2 inh 98.6
Cc1ccc(OCC(=O)Nc2cc(S(=O)(=O)N3CCOCC3)ccc2Cl)c([N+](=O)[O-])n1	none
CCc1nnc(NC(=O)CSc2sc3c(O)cc(=O)[nH]c3c2C#N)s1	ALR H2O2 inh 98
COCCN(C(=O)c1csnn1)C(C(=O)NC1CCCCC1)c1ccccc1 (stereo not drawn)	none
O=C(NC1CC1)c1sc2cc(F)ccc2c1Cl	none (no result: ALR H2O2 inh)
COc1ccc(-c2cc(C(=O)NN)[nH]n2)cc1	none
O=C(c1cc(O)c(O)c([N+](=O)[O-])c1)c1ccccc1F	ALR H2O2 inh 98
COc1ccc(-c2[nH]c(-c3ccc4c(c3)OCO4)nc2-c2ccccc2)cc1	none (no result: ALR H2O2 inh, Glyco luc inh)
